# Screens (PubChem BioAssay)
# rCAG RNA binder: molecules binding r(CAG) RNA repeats. 370,000 compounds, 1.3% hits. AID 651821. r(CAG) RNA repeat, TO-PRO-1 dye displacement fluorescence. inhibition, % at 3 µM;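 active = inhibition above the plate cutoff, the mean of all test compounds on that plate plus 3 SD, cut at about 35% in these data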;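 note: 0% = DMSO alone and 100% = 100 µM mitoxantrone as full dye displacement; higher means more dye released from RNA so lower well fluorescence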
# TAAR1 agonist: human TAAR1 agonism | CHO RD-HGA16 TAAR1, Fluo-8 calcium fluorescence; vehicle wells 0%, saturating PEA agonist 100% | AID 624467 | activation, % at 3 µM | 360,000 compounds, 0.99% hits;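 active = activation above the mean activation of all test compounds in the run plus 3 SD, cut at about 38% in these data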
# Target sequence (Q96RJ0 whole entry, looked up): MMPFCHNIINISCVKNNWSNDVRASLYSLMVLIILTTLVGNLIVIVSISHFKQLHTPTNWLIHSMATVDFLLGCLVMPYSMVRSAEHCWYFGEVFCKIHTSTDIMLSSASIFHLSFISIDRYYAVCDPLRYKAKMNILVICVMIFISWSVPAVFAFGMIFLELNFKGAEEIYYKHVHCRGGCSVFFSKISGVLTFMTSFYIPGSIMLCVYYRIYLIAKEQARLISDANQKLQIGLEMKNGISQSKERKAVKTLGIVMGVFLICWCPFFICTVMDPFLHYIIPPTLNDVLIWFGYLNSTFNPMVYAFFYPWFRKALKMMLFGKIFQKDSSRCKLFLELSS
#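 Test system: RD-HGA16 (CHO) cells co-expressing Gα16 and hTAAR1 / Benchmarks: DMSO vehicle as 0%, PEA at EC100 as 100% / Repeats: no replicates (n 1) / Measure: % activation from peak over basal fluorescence ratio, DMSO-to-PEA scaled / Timing: 17-24 h plating, Fluo-8 75 min 37 °C, 30 min RT / Technique: kinetic Fluo-8 calcium fluorescence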
# HCV core dimer: blocks dimerization of HCV core protein | TR-FRET GST/Flag-core106 dimerization, 1536-well | inhibition, % at 5 µM | 300,000 compounds, 0.33% hits | AID 1899;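 active = inhibition above the mean of all tested compounds plus 3 SD, set per screening campaign, cut at about 45% in these data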
#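 Material: Tagged HCV core106 pair (GST and Flag) | Amount: GST-core106 13.5 nM, Flag-core106 17 nM | Medium: KF-containing HEPES buffer, pH 7.45, DTT, CHAPS, BSA | Reagent: Eu donor and XL665 acceptor anti-tag antibodies | Schedule: 4 h at 22.5 °C | Technique: Time-resolved FRET, ex 340 nm, em 617 and 671 nm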
# TAAR1 antagonist: antagonists of human TAAR1 | CHO RD-HGA16 TAAR1, Fluo-8 calcium fluorescence, antagonist | inhibition, % at 3 µM | Q96RJ0 | 360,000 compounds, 1.5% hits | AID 624466;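 active = inhibition above a per-plate cutoff, the mean inhibition of test compounds on that plate plus 3 SD, cut at about 49% in these data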;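 note: 0% = DMSO plus EC80 beta-PEA response and 100% = DMSO alone without agonist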
#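 Test system – hTAAR1-expressing CHO RD-HGA16 cells, Gα16-coupled · Reagent – β-PEA at EC80 concentration, post-compound challenge · Compound dosing – 3 µM, single point · Timing – 140 s kinetic read after compound, 140 s after agonist · Detection – Fluo-8 intracellular calcium dye fluorescence, real-time kinetic reads · Control set – DMSO and EC80 PEA controls · Repeats – n of 1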
# NS3 helicase inh: inhibitors of Hepatitis C virus NS3 helicase | NS3 helicase DNA unwinding, Cy5 molecular beacon fluorescence | inhibition, % at 10.9 µM | 290,000 compounds, 0.56% hits | AID 1800;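 active = inhibition above the mean of all tested compounds plus 3 SD, set per campaign, cut at about 35% in these data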;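 note: 0% = DMSO wells and 100% = thioflavine S control wells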
#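 Measured by: Cy5 fluorescence, 0 and 60 min reads / Assay system: NS3 helicase fragment of HCV / Control set: low DMSO, high thioflavine S at 110 µM / Times: 1 h reaction at 25 °C, ATP-initiated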
# rCAG binder conf: r(CAG) RNA repeat binding, confirmation. TO-PRO-1 dye displacement fluorescence. inhibition, % at 3 µM. AID 652065. shares compounds with rCAG RNA binder. 4,300 compounds, 70% hits;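 active = inhibition above a per-plate cutoff, the mean inhibition of sample wells plus 3 SD, cut at about 35% in these data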;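 note: loss of TO-PRO-1 fluorescence as compound displaces dye from 1x1 AA loop RNA; 0% = DMSO only wells and 100% = 100 µM mitoxantrone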
# DNA CAG counter: counter-screen for rCAG RNA binders: DNA CAG dye complex inhibitors. inhibition, % at 3 µM. shares compounds with rCAG RNA binder. 4,300 compounds, 94% hits. d(CAG) DNA oligo TO-PRO-1 dye displacement, fluorescence;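 active = inhibition above its plate's cutoff, the mean test-well inhibition plus 3 SD, cut at about 4.8% in these data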;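 note: 0% = DNA dye mix with DMSO and 100% = 100 µM mitoxantrone; hits displace the dye from DNA and so lower well fluorescence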
# * hit, by the source's call; x = not tested or not shown. Shown are actives, neighbours in structure and some others; about 3.7% of the full set was active somewhere.
SMILES,rCAG RNA binder,TAAR1 agonist,HCV core dimer,TAAR1 antagonist,NS3 helicase inh,rCAG binder conf,DNA CAG counter
O=C1/C(=C\c2ccc(O)c(O)c2)C(c2ccccc2)=NN1c1ccccc1,74*,8,x,-3,25,81*,44*
COc1cc(C2C(C#N)=C(N)Oc3c2c(-c2ccccc2)nn3-c2ccccc2)cc(OC)c1OC (stereo not drawn),62*,4,11,-22,6,25,8.5*
COc1ccc(-c2cc(=O)oc3c(C)c(OCC(=O)N[C@@H](Cc4ccc(O)cc4)C(=O)O)ccc23)cc1,47*,1,3,2,5,46*,13*
CCCCNC(=O)C[C@H]1C[C@@]2(C(=O)OC)C(=C[C@H](COCc3ccccc3)O[C@@H]2C)N(Cc2cccc3ccccc23)C1=O,9,x,x,x,x,x,x
O=C(O)c1ccc(CSc2nc(-c3ccccc3)cc(C(F)(F)F)n2)cc1,55*,1,18,-17,23,56*,13*
COc1cc(/C=C2/C(C)=C(C#N)c3nc(N)c(C#N)c(C)c32)ccc1OCC(=O)O,42*,4,-10,-3,3,41*,17*
COC(=O)c1ccc(/C=C(\C#N)c2nc3ccccc3s2)cc1,7,5,-3,5,7,x,x
CCOC(=O)c1cccc(S(=O)(=O)N(CCO)Cc2cc3cc(OC)ccc3[nH]c2=O)c1,x,x,-3,x,-8,x,x
CCOC(=O)CC(=O)CSc1nc2c(sc(=S)n2-c2ccc(OCC)cc2)c(=O)[nH]1,61*,-2,7,-16,-1,53*,19*
Oc1ccc(/C=N/NC(=S)Nc2cccnc2)c(O)c1O,44*,6,x,-7,30,39*,15*
CC(C)C(c1nnnn1Cc1ccccc1)N1CCN(Cc2ccc3c(c2)OCO3)CC1 (stereo not drawn),-14,1,-2,4,-13,x,x
CCCN1CCCCC(NC(=O)c2ccccc2OC)C1=O (stereo not drawn),-1,2,x,-3,x,x,x
CCOC(=O)[C@@]12CCC3=C1N(CCC3)C(=O)[C@H](CC(=O)N1CCC(c3ccccc3)CC1)C2,2,x,x,x,x,x,x
Cc1ccccc1CNC(=S)OC1CCC12CCC(c1ccccc1)CC2 (stereo not drawn),4,x,x,x,x,x,x
C=CCN1C(=O)[C@@H](CC(=O)NCCCC)[C@]2(C(=O)OCC)CCCCC/C=C/12,0,x,x,x,x,x,x
S=c1[nH]nc(COc2ccccc2)n1/N=C/c1ccc(Cl)cc1,44*,-1,x,-12,14,30,7.4*
COc1ccc(Cn2c(C)cc(O)cc2=O)cc1,3,0,x,9,x,x,x
COc1ccccc1OCCOc1ccc(/C=C2\C(=N)N3N=C(S(C)(=O)=O)SC3=NC2=O)cc1,32,2,22,-6,8,x,x
Cc1ccc2sc(NNC(=O)c3cc(=O)c4ccccc4o3)nc2c1C,75*,2,-19,-2,9,86*,45*
CCC(OC(=O)C(CC(C)C)NC(=O)c1ccccc1)C(=O)Nc1nnc(C)s1 (stereo not drawn),5,3,x,40,x,x,x
Fc1cccc(F)c1Cn1ccc2ccc(-c3ccc4ccn(Cc5c(F)cccc5F)c4c3)cc21,4,x,x,x,x,x,x
O=C(NN1C(=O)c2cc(Br)ccc2NC1c1cc(Br)cc(Br)c1O)c1ccncc1 (stereo not drawn),51*,2,1,6,27,42*,14*
Cc1cc(-c2n[nH]c(=S)n2N=Cc2ccc(OCc3ccccc3)cc2)n[nH]1,35*,x,x,x,x,40*,9.8*
Nc1[nH]c(C(=O)c2ccccc2)c(-c2ccc3ccccc3c2)c1C(=O)NC1CC1,6,11,x,28,x,x,x
Cc1cc(N2CCN(Cc3ccc4c(c3)OCO4)CC2)n2nc(C)nc2n1,0,x,x,x,x,x,x
SMILES,rCAG RNA binder,TAAR1 agonist,HCV core dimer,TAAR1 antagonist,NS3 helicase inh,rCAG binder conf,DNA CAG counter
COc1cc(/C=C/C(=O)O)cc(S(=O)(=O)Nc2ccc3nc(SC)sc3c2)c1OC,50*,2,4,-7,12,32,9.6*
O=C(/C=C/c1ccc(NC(=O)c2ccccc2-c2ccccc2C(=O)O)cc1)c1ccccc1,68*,9,35,-3,26,66*,24*
COc1cccc(NC(=O)C2CCCN2C(=O)Nc2ccc(Cl)cc2)c1 (stereo not drawn),1,x,x,x,x,x,x
S=c1[nH]nc(-c2cc(-c3ccccc3)n[nH]2)n1N=Cc1cccc(Oc2ccccc2)c1,66*,x,x,x,x,61*,31*
Cc1nc(NS(=O)(=O)c2ccccc2)sc1C(=O)NN,83*,14,5,9,6,9,4
C[C@@H]1ON(C)[C@H]2C[C@H]3c4[nH]c5c(-c6ccc(Cl)cc6)cccc5c4CCN3C(=O)[C@@H]12,7,-1,x,-11,x,x,x
O=C(Nc1ccc(S(=O)(=O)Nc2nccs2)cc1)c1ccc(F)c(S(=O)(=O)N2CCOCC2)c1,45*,1,4,-1,1,37*,16*
CCOc1cc(/C=N/NC(=O)c2cc3c(ccc4ccccc43)o2)ccc1O,20,1,x,35,23,x,x
CC1CCN(C(=O)C2CCCN(C(=O)c3ccc4c(c3)NC(=O)CS4)C2)CC1 (stereo not drawn),0,x,x,x,x,x,x
O=C(COc1ccc2c(c1)oc(=O)c1ccccc12)NC(Cc1ccc(Cl)cc1)C(=O)O (stereo not drawn),56*,3,4,-28,-13,56*,19*
Cc1cc(C=O)c(C)n1-c1sc2c(c1C(=O)O)CCCC2,4,0,2,-2,-9,x,x
CCc1ccc(C(=O)/C=C/c2ccc([N+](=O)[O-])o2)cc1,38*,1,24,8,23,17,11*
COc1ccccc1CNc1ncnc2nc[nH]c12,4,1,2,1,2,x,x
CCOC(=O)C1=C(O)/C(=C/c2ccc(-c3ccccc3C(=O)O)o2)SC1=Nc1ccc(OC)cc1,38*,3,x,-22,17,80*,38*
O=C(O)c1cccc(NC(=S)NC(=O)C(c2ccccc2)c2ccccc2)c1,45*,12,2,4,20,34,9.3*
Cc1ccccc1N(C)C(=O)CN1CCN(c2nc(-c3ccccc3)cs2)CC1,2,x,x,x,x,x,x
